Experimental findings from ChEMBL document CHEMBL5257021 (J Med Chem, 2016) are described below.

For series [1], the system named is MDA-MB-468. Kind of series: Cytotoxicity against human MDA-MB-468 cells expressing Y1R assessed as reduction in cell viability treated for 8 hrs followed by culturing in proliferation medium for 72 hrs by resazurin assay. It is filed as functional, cell-based. On the technique in general: Resazurin is reduced to fluorescent resorufin, in cell work by metabolically active cells.

Series [2] relates to MDA-MB-468. Put plainly: Cytotoxicity against human MDA-MB-468 cells expressing Y1R assessed as reduction in cell viability at 10 uM treated for 8 hrs followed by culturing in proliferation medium for 72 hrs in presence of 10 equiv hY1R agonist, [F7,P34]-NPY by resazurin assay. It is filed as functional, cell-based. To be noted: time 80.0 hrs. A digest of the protocol: (§1)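 Breast cancer cells were exposed for 8 h at 37 °C in FCS-free medium to toxic agent together with 10 equiv of hY1R agonist [F7,P34]-NPY. Cells were then washed twice and grown 72 h in culture medium. Medium-treated cells with or without agonist were set at 100% and ethanol-treated cells at 0%. Triplicate, ≥2 independent experiments.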

Series [3] can be described thus: Cytotoxicity against human HEK293 cells assessed as cell viability at >= 1 uM treated for 8 hrs followed by culturing in proliferation medium for 72 hrs by resazurin assay. It is filed as toxicity, cell-based. To be noted: read-out: Activity. An outline of the steps:
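Seeding was 6000/well for MDA-MB-231, 10000 for T-47D, and 8000 for MDA-MB-468 and HEK293. After 24 h, cells got compound at 50 to 0.01 μM in FCS-free medium for 8 h at 37 °C, were washed twice, then kept 72 h in culture medium. Resazurin 10% (v/v) was added for 2 h at 37 °C and resorufin fluorescence read (ex 550/em 595 nm). Medium-only cells were set at 100% and 70% ethanol-treated cells at 0%.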

A further series has as its system T47D. Kind of series: Cytotoxicity against human T47D cells expressing Y1R assessed as reduction in cell viability at 5 uM treated for 8 hrs followed by culturing in proliferation medium for 72 hrs in presence of 10 equiv hY1R agonist, [F7,P34]-NPY by resazurin assay. It is filed as functional, cell-based. To be noted: time 80.0 hrs. A digest of the protocol:
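Breast cancer cells were exposed for 8 h at 37 °C in FCS-free medium to toxic agent together with 10 equiv of hY1R agonist [F7,P34]-NPY. Cells were then washed twice and grown 72 h in culture medium. Viability was read by resazurin (10% v/v, 2 h, ex 550/em 595 nm). Medium-treated cells with or without agonist were set at 100% and ethanol-treated cells at 0%. Triplicate, ≥2 independent experiments.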

The test system of series [4] is MDA-MB-231. Kind of series: Cytotoxicity against human MDA-MB-231 cells expressing Y1R assessed as reduction in cell viability at 25 uM treated for 8 hrs followed by culturing in proliferation medium for 72 hrs in presence of 10 equiv hY1R agonist, [F7,P34]-NPY by resazurin assay. It is filed as functional, cell-based. To be noted: time 80.0 hrs. An outline of the steps: as §1

A further series deals with T-47D (Homo sapiens). Put plainly: Cytotoxicity against human T47D cells expressing Y1R assessed as reduction in cell viability treated for 8 hrs followed by culturing in proliferation medium for 72 hrs by resazurin assay.
Another series relates to T47D (Homo sapiens). Described as above.
Series [5] deals with MDA-MB-231. Kind of series: Cytotoxicity against human MDA-MB-231 cells expressing Y1R assessed as reduction in cell viability treated for 8 hrs followed by culturing in proliferation medium for 72 hrs by resazurin assay.

SMILES strings stand for the structures. Activity calls are given as the source filed them. The calls are words filed in the database; no cut-off is given here.

As for `CN(Cc1cnc2nc(N)nc(N)c2n1)c1ccc(C(=O)N[C@@H](CCC(=O)O)C(=O)O)cc1` [METHOTREXATE], the IC50 is 0.2 µM with MDA-MB-468 [1] (read-out: IC50); 0.2 µM with MDA-MB-468 [1] (read-out: pIC50 (converted)); 0.501 µM with T-47D (Homo sapiens); 0.5 µM with T47D (Homo sapiens); 15 µM with MDA-MB-231 [5] (read-out: IC50); 15.8 µM in the series on MDA-MB-231 [5] (read-out: pIC50 (converted)). The result in the series on MDA-MB-468 [2], with T47D and with MDA-MB-231 [4] was Active. The viability at 80 h, 1 µM in series [3] was 65%.
